Data set [1] deals with USP7 catalytic domain (amino acids 208–560) (Homo sapiens, UniProt Q93009). The data set is described as follows: Ub-AMC assay, USP7 catalytic domain. The class given is biochemical. As to conditions: for inhibition of USP7: catalytic domain, Ub-AMC, concentrations up to 100 μM. Put shortly:
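Human USP7 catalytic domain (residues 208–560) was expressed in E. coli BL21(DE3), purified on Ni-NTA, thrombin-treated, gel-filtered and used at 250 nM. 2 uM Ub-AMC was then added. Fluorescence (ex 345/em 445 nm) was read every minute for 30 min. IC50 came from initial rates plotted against concentration.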

A short description of data set [2]: Solubility in aqueous buffer. The data set is classed as physicochemical.
In a further data set the test system is USP7. As to conditions: read-out: IC50, USP7; ref Altun et al., 2011; Ritorto et al., 2014; cited from earlier work.
For the next data set, the system named is USP47. Particulars: ref Altun et al., 2011; Ritorto et al., 2014; cited from earlier work.
A further data set concerns USP10. As to conditions: ref Altun et al., 2011; Ritorto et al., 2014; cited from earlier work.
In another data set the test system is panel of purified DUBs. The data set is described as follows: Selectivity profiling. The class given is biochemical.
A further data set relates to MCF7 cells. The data set is described as follows: HDM2, p53 and p21 protein levels in MCF7 cells. The data set is classed as cell-based. Particulars: 16 hours. Put shortly: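 MCF7 cells grown in RPMI with 10% heat-inactivated FBS and penicillin/streptomycin at 37 °C, 5% CO2. Treated with test compound or DMSO for 16 h. Where used, cycloheximide (50 ug/ml) was added at 14 h. Cells were washed in PBS and lysed in modified RIPA buffer with phosphatase and protease inhibitors. Protein was quantified by BCA, then immunoblotted for mdm2, p53, p21, GAPDH and USP7.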

Another data set concerns MM.1S cells. The data set is described as follows: HDM2, p53 and p21 protein levels in MM.1S cells. The data set is classed as cell-based. As to conditions: 6 hours. The method, boiled down: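 MM.1S cells were cultured in RPMI with 10% heat-inactivated FBS and penicillin/streptomycin (37 °C, 5% CO2). They were exposed to test compound or DMSO for 6 h, with or without 50 ug/ml cycloheximide added at 4 h. After a PBS wash, cells were lysed in modified RIPA containing phosphatase and protease inhibitors. Lysates were BCA-normalised and immunoblotted for mdm2, p53, p21, GAPDH and USP7.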

Data set [3] addresses full-length USP7 (amino acids 1–1102) (Homo sapiens, UniProt Q93009). The data set is described as follows: Ub-AMC assay, full-length USP7. Particulars: XL188 vs 1. The class given is biochemical. The method, boiled down: (§1)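 Full-length USP7 (1–1102), wild type or Q351 mutant, was expressed in E. coli BL21(DE3), purified by Ni-NTA and Superdex 200 and used at 50 nM. 2 uM Ub-AMC was added and fluorescence (345/445 nm) read each minute over 30 min. Initial rates against concentration gave IC50.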

In the next data set the target is full-length USP7Q351S (Homo sapiens, UniProt Q93009, Q351S). The data set is described as follows: Ub-AMC assay, full-length USP7Q351S. The class given is biochemical. As to conditions: dose-response, amino acids 1–1102. The method, boiled down:
as §1

A further data set addresses native USP7 (Homo sapiens, UniProt Q93009). The data set is described as follows: Competitive activity based protein profiling with HA-Ub-Vs in HEK293T lysates. The data set is classed as binding.
Data set [4] can be described thus: Mouse liver microsome stability. The data set is classed as in vitro ADME. As to conditions: liver microsomes.

As usually defined, the pIC50 is −log10 of the IC50, conventionally taken in molar units. As usually defined, the half-life is the time in which the quantity being followed falls by half. High values mean slow loss, low ones fast loss.

pIC50: −log10 of the molar value. Some results are limits rather than exact numbers.

Chain of USP7 catalytic domain (amino acids 208–560) (Q93009 208-560): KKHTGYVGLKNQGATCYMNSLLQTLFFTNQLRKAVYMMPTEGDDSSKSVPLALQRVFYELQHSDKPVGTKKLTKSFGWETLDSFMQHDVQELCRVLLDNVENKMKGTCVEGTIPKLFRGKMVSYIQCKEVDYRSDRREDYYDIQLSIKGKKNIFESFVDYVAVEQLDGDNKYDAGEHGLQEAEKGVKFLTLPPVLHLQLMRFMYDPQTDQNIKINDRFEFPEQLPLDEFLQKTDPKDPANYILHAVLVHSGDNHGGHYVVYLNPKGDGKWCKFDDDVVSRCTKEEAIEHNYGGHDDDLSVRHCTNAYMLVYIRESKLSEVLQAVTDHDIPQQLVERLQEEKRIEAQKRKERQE
Chain of full-length USP7 (amino acids 1–1102) (Q93009 whole entry, the tested form may be a part): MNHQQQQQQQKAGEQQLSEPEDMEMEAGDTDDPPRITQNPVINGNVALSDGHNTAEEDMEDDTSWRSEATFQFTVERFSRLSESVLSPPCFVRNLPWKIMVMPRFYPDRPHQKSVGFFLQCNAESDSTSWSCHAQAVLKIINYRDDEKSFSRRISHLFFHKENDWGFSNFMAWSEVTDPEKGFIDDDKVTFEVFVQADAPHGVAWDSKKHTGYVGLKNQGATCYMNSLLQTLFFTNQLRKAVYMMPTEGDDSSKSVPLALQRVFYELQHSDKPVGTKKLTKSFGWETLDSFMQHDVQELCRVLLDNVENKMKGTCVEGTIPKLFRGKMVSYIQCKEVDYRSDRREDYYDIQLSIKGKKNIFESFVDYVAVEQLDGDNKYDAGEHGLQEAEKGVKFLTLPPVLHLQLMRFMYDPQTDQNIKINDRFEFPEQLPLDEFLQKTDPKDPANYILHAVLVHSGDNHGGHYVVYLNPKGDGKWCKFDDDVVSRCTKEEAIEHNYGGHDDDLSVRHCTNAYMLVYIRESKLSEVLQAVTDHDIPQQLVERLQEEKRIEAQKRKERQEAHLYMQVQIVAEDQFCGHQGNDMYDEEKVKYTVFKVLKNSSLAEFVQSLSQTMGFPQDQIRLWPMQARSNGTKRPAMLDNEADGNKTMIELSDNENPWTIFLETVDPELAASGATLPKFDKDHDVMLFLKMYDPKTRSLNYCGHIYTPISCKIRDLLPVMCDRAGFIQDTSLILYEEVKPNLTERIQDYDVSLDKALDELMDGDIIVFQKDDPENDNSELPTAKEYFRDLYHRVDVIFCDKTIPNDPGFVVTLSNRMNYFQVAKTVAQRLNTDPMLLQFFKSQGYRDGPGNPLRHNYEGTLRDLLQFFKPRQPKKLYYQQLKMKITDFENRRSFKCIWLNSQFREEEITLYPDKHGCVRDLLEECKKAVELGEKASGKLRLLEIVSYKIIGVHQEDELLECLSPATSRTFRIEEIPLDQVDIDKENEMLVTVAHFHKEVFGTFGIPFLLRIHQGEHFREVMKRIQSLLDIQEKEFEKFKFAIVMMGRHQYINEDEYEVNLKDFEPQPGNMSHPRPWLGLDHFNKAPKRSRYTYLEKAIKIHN
Chain of native USP7 (Q93009 whole entry): as the sequence (Q93009 whole entry, the tested form may be a part) above
Chain of full-length USP7Q351S (Q93009 whole entry Q351S, the tested form may be a part): as the sequence (Q93009 whole entry, the tested form may be a part) above, with Q351S counted along it

Regarding `O=C(CCc1ccccc1)N1CCC(Cn2cnc3cc(Cl)ccc3c2=O)CC1` [Compound 2, 7-chloro-3-((1-(3-phenylpropanoyl)piperidin-4-yl)methyl)quinazolin-4(3H)-one], the “inhibition of USP7” value in [1] is given as “little inhibition”.

For `N#CC1(Cn2cnc3cc(Cl)ccc3c2=O)CCN(C(=O)CCc2ccccc2)CC1` [Compound 3, 4-((7-chloro-4-oxoquinazolin-3(4H)-yl)methyl)-1-(3-phenylpropanoyl)piperidine-4-carbonitrile], the “inhibition of USP7” value in [1] was “little inhibition”.

In the case of `O=c1c2ccc(Cl)cc2ncn1CC1(O)CCN(CCCc2ccccc2)CC1` [Compound 4, 7-chloro-3-((4-hydroxy-1-(3-phenylpropyl)piperidin-4-yl)methyl)quinazolin-4(3H)-one], the “inhibition of USP7” value in [1] is reported as “abrogated USP7 activity”.

As to `O=C(CCc1ccccc1)N1CCC(O)(Cn2cnc3cc(Cl)ccc3c2=O)C1` (stereo not drawn) [Compound 5, 7-chloro-3-((3-hydroxy-1-(3-phenylpropanoyl)pyrrolidin-3-yl)methyl)quinazolin-4(3H)-one], in [1], the “inhibition of USP7” value is recorded as “abrogated USP7 activity”.

Consider `CC(=O)N1CCC(O)(Cn2cnc3cc(Cl)ccc3c2=O)CC1` [Compound 6, 3-((1-acetyl-4-hydroxypiperidin-4-yl)methyl)-7-chloroquinazolin-4(3H)-one], for which the pIC50 in data set [1] is under 4.00.

Turning to `O=C(Cc1ccccc1)N1CCC(O)(Cn2cnc3cc(Cl)ccc3c2=O)CC1` [Compound 7, 7-chloro-3-((4-hydroxy-1-(2-phenylacetyl)piperidin-4-yl)methyl)quinazolin-4(3H)-one], in data set [1], the pIC50 was under 4.00.

For `CC(CC(=O)N1CCC(O)(Cn2cnc3cc(Cl)ccc3c2=O)CC1)c1ccccc1` (stereo not drawn) [Compound 8, 7-chloro-3-((4-hydroxy-1-(3-phenylbutanoyl)piperidin-4-yl)methyl)quinazolin-4(3H)-one], the “fold improvement of biochemical potency” value in data set [1] (relative to 1) is “approximately 10 fold”.

For the compound `C[C@H](CC(=O)N1CCC(O)(Cn2cnc3cc(Cl)ccc3c2=O)CC1)c1ccccc1` [Compound 9, (R)-7-chloro-3-((4-hydroxy-1-(3-phenylbutanoyl)piperidin-4-yl)methyl)quinazolin-4(3H)-one], the “solubility in aqueous buffer” value in [2] is recorded as “poor”. The “fold more potent than the (S)-stereoisomer (10)” value in data set [1] ((R)- vs (S)-stereoisomer) was “approximately 100 fold”.

With `CC(=O)c1cc([N+](=O)[O-])c(Sc2ccc(F)cc2F)s1` [Compound P22077], in the data set with USP7, the pIC50 was […]. Also, in the data set on USP47, the “inhibition of USP47 compared with USP7” value is given as “equipotent”. For the same compound, the “inhibition of USP10 compared with USP7” value with USP10 is “equipotent”.

For `C[C@H](CC(=O)N1CCC(O)(Cn2cnc3cc(NC(=O)CCN4CCN(C)CC4)ccc3c2=O)CC1)c1ccccc1` [XL188, (R)-N-(3-((4-hydroxy-1-(3-phenylbutanoyl)piperidin-4-yl)methyl)-4-oxo-3,4-dihydroquinazolin-7-yl)-3-(4-methylpiperazin-1-yl)propanamide], the “inhibition of DUBs other than USP7, panel of 41 purified DUBs” value in the data set with panel of purified DUBs (10 μM compound, Ub-Rho as substrate) is listed as “little to no inhibition”. Also, the “levels of p53 and p21” value in the data set with MCF7 cells is recorded as “increased”. The HDM2 level result in the data set on MCF7 cells (cycloheximide for the last 2 hours) was “Degradation of HDM2”; with MM.1S cells, “loss of HDM2”. Further, the “levels of p21 and p53” value with MM.1S cells is “increase”. Further, the “fold improvement in biochemical inhibition of USP7 compared to 1” value in data set [3] was 100 fold. Also, the “inhibition of full-length USP7Q351S” value against full-length USP7Q351S is given as “resistant”. Moreover, the figures for the pIC50 (on native USP7; in [1]) were about 6.05 and 6.71, respectively. The compound further registered a half-life in data set [4] of 31 min.

As for `C[C@@H](CC(=O)N1CCC(O)(Cn2cnc3cc(NC(=O)CCN4CCN(C)CC4)ccc3c2=O)CC1)c1ccccc1` [XL203C, (S)-N-(3-((4-hydroxy-1-(3-phenylbutanoyl)piperidin-4-yl)methyl)-4-oxo-3,4-dihydroquinazolin-7-yl)-3-(4-methylpiperazin-1-yl)propanamide], in the data set with panel of purified DUBs (Figure S1G, Table S1, concentration not given), the “inhibition of other DUBs” value is “no significant inhibition”. Moreover, in the data set with MCF7 cells, the “levels of p53 and p21” value is listed as “no observable change”.

The values above are taken from publication PMC5749250 (Cell chemical biology, 2017).
